Results reported in ChEMBL document CHEMBL1142540, “Novel piperidinylpyrimidine derivatives as inhibitors of HIV-1 LTR activation” (Bioorg Med Chem, 2008).

How the values were obtained:
Jurkat [1] = assay: Inhibition of HIV1 LTR-driven CAT gene expression in PMA-stimulated human JURKAT cells at 5 uM; format: cell-based; conditions: Human immunodeficiency virus 1
Procedure, shortened: (§1)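 Jurkat cells electroporated (140 V) with HIV-1 LTR-CAT plasmid p469 using DEAE-dextran and cultured 20 h. Cells then stimulated with PMA 10 ng/ml in presence of compound for 24 h at 37 °C, lysed by freeze-thaw.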

Jurkat [2] = assay: Cytotoxicity against human JURKAT cells; format: cell-based
Procedure, shortened: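 Cell number of treated Jurkat cells counted by Coulter counter to assess inhibition of proliferation.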

[3] = Inhibition of HIV1 LTR-driven CAT gene expression in PMA-stimulated human JURKAT cells; format: cell-based; conditions: Human immunodeficiency virus 1, Jurkat; procedure, shortened: as §1
[4] = system: Peritoneal macrophage cell; assay: Inhibition of LPS-stimulated TNFalpha production in BALB/c mouse peritoneal macrophages by ELISA; format: functional, cell-based
Procedure, shortened: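 Thioglycolate-elicited peritoneal macrophages from 5-week-old female BALB/c mice, adherent cells at 2×10^5/well in MEM with 10% FBS. LPS 10 ug/ml final, added together with compound (DMSO below 0.1%), 20 h. Supernatant TNF-α measured by sandwich ELISA against recombinant mouse TNF-α standard curve, absorbance at 450 nm.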

PBMC = assay: Inhibition of LPS-stimulated TNFalpha production in human PBMC; format: functional, cell-based
Procedure, shortened: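 Human PBMC from healthy donors isolated by Ficoll-Paque, seeded at 1×10^5 cells/well in RPMI 1640 with 10% heat-inactivated FBS and L-glutamine. Stimulated with LPS 0.1 ug/ml final, compound added at the same time (DMSO below 0.1%), 20 h; supernatants collected for TNF-α.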

[5] = Inhibition of HIV1 LTR-driven CAT gene expression in Tat-stimulated human JURKAT cells; format: cell-based; conditions: Human immunodeficiency virus 1, Jurkat
Procedure, shortened: (§2)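 Jurkat cells co-electroporated (140 V) with LTR-CAT p469 plus pSV-Tat using DEAE-dextran, cultured 20 h, then treated with compound alone (no PMA) for 24 h at 37 °C.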

Jurkat [6] = assay: Inhibition of HIV1 LTR-driven CAT gene expression in Tat-stimulated human JURKAT cells at 1 uM; format: cell-based; conditions: Human immunodeficiency virus 1; procedure, shortened: as §2
[7] = Inhibition of Tat-induced HIV1 LTR transactivation; parameters: species or system Human immunodeficiency virus 1
Procedure, shortened: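 Jurkat cells electroporated at 140 V with HIV-1 LTR-CAT plasmid p469 (1 µg) plus pSV-Tat (0.5 µg) and DEAE-dextran, then cultured 20 h at 37 °C. Cells were exposed to compound without PMA for 24 h and lysed. Reported as % inhibition at 5 µM or IC50, single determination.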

[8] = Inhibition of HIV1 LTR-driven CAT gene expression in PMA-stimulated HEK293-27-2 cells assessed as […]; conditions: Human immunodeficiency virus 1
[9] = Inhibition of Tat-induced HIV1 LTR transactivation in human HeLa cells assessed as CAT expression after 2 days; format: cell-based; conditions: Human immunodeficiency virus 1, HeLa, 48 h

SMILES	inhibition (Jurkat [1]) [%]	Activity (Jurkat [2])	IC50 [3] [nM]	also measured
COc1ccc(Cc2cc(C3CCN(C(=O)c4ccc5occc5c4)CC3)nc(N)n2)cc1	4	Non-toxic	> 5000	
COc1ccc(Cc2cc(C3CCN(C(=O)c4ccc5c(c4)OCO5)CC3)nc(=O)[nH]2)cc1		Non-toxic	> 5000	
COc1ccc(Cc2cc(C3CCN(C(=O)c4ccc(OC)cc4)CC3)nc(N)n2)cc1	-5	Non-toxic	> 5000	IC50 [4]: 500 nM
Nc1nc(CCc2ccccc2)cc(C2CCN(C(=O)c3ccc4c(c3)OCO4)CC2)n1		Non-toxic	2100	
COc1ccc(Cc2cc(C3CCN(C(C)=O)CC3)nc(N)n2)cc1	0	Non-toxic	> 5000	
COc1ccc(Cc2cc(C3CCN(C(=O)c4ccc5c(c4)OCO5)CC3)nc(Cl)n2)cc1		Non-toxic	700	
COc1ccc(Cc2cc(C3CCN(C(=O)c4ccc5ocnc5c4)CC3)nc(N)n2)cc1	-7	Non-toxic	> 5000	
COc1ccc(Cc2cc(C3CCN(C(=O)c4ccc(Cl)cc4)CC3)nc(N)n2)cc1	21	Non-toxic	> 5000	IC50 [4]: 600 nM
Nc1nc(Cc2ccc(Br)cc2)cc(C2CCN(C(=O)c3ccc4c(c3)OCO4)CC2)n1		Non-toxic	700	
COc1ccc(OC)c(Cc2cc(C3CCN(C(=O)c4ccc5c(c4)OCO5)CC3)nc(N)n2)c1		Non-toxic	200	IC50 (PBMC): 7700 nM; IC50 [5]: < 1000 nM; inhibition (Jurkat [6]): 58%
COc1ccc(Cc2cc(C3CCN(C(=O)c4ccc5ccoc5c4)CC3)nc(N)n2)cc1	2	Non-toxic	> 5000	
Nc1nc(Cc2ccc(O)cc2)cc(C2CCN(C(=O)c3ccc4c(c3)OCO4)CC2)n1	36	Non-toxic	> 5000	
COc1ccc(Cc2cc(C3CCN(C(=O)c4ccc([N+](=O)[O-])cc4)CC3)nc(N)n2)cc1	23	Non-toxic	> 5000	IC50 [4]: 700 nM
COc1ccc(Cc2cc(C3CCN(C(=O)c4ccc5c(c4)OCO5)CC3)nc(N)n2)cc1OC		Non-toxic	600	IC50 (PBMC): 3200 nM
COc1ccc(Cc2cc(C3CCN(C(=O)c4ccc5c(c4)OCO5)CC3)no2)cc1	36	Non-toxic	> 5000	
COc1ccc(Cc2cc(C3CCN(C(=O)c4ccc5c(c4)OCO5)CC3)on2)cc1	35	Non-toxic	> 5000	
COc1ccc(Cc2cc(C3CCN(C(=O)c4ccc5c(c4)OCO5)CC3)n[nH]2)cc1	35	Non-toxic	> 5000	
COc1ccc(Cc2cc(C3CCN(C(=O)Cc4ccc(OC)c(OC)c4)CC3)nc(N)n2)cc1	7	Non-toxic	> 5000	
COc1ccc(Cc2cc(C3CCN(C(=O)Cc4ccc5c(c4)OCO5)CC3)nc(N)n2)cc1	16	Non-toxic	> 5000	
COc1ccc(Cc2cc(C3CCN(Cc4ccc5c(c4)OCO5)CC3)nc(N)n2)cc1	-2	Non-toxic	> 5000	
COc1ccc(Cc2cc(C3CCN(C(=O)c4cccc5c4OCO5)CC3)nc(N)n2)cc1	13	Non-toxic	> 5000	
COc1ccc(Cc2cc(C3CCN(C(=O)c4ccc5ncoc5c4)CC3)nc(N)n2)cc1	-8	Non-toxic	> 5000	
C[S+]([O-])c1ccc(Cc2cc(C3CCN(C(=O)c4ccc5c(c4)OCO5)CC3)nc(N)n2)cc1 (configuration not stated)	27	Non-toxic	> 5000	
COc1ccc(-c2c(C)nc(N)nc2C2CCN(C(=O)c3ccc4c(c3)OCO4)CC2)cc1	31	Non-toxic	> 5000	
O=C1CN=C(c2ccc[nH]2)c2cc(Cl)ccc2N1				IC50 [7]: 100 nM
COc1ccc(Cc2cc(C3CCN(C(=O)c4ccc5c(c4)OCO5)CC3)nc(N)n2)cc1	86	Non-toxic	600	IC50 (PBMC): 1900 nM; IC50 [4]: 600 nM; IC50 [5]: 4000 nM

SMILES	inhibition (Jurkat [1]) [%]	Activity (Jurkat [2])	IC50 [3] [nM]	also measured
COc1ccc(Cc2cc(C3CCN(C(=O)c4ccccc4)CC3)nc(N)n2)cc1	19	Non-toxic	> 5000	
Nc1nc(Cc2ccc3c(c2)OCO3)cc(C2CCN(C(=O)c3ccc4c(c3)OCO4)CC2)n1		Non-toxic	700	IC50 (PBMC): 3300 nM
Nc1nc(C2CCN(C(=O)c3ccc4c(c3)OCO4)CC2)c2ccccc2n1		Non-toxic	2600	
COc1ccc(Cc2cc(C3CCN(C(=O)c4ccc5c(c4)OCCO5)CC3)nc(N)n2)cc1	7	Non-toxic	> 5000	
Nc1nc(-c2ccccc2)cc(C2CCN(C(=O)c3ccc4c(c3)OCO4)CC2)n1	47	Non-toxic	> 5000	
CS(=O)(=O)c1ccc(Cc2cc(C3CCN(C(=O)c4ccc5c(c4)OCO5)CC3)nc(N)n2)cc1	37	Non-toxic	> 5000	
CSc1ccc(Cc2cc(C3CCN(C(=O)c4ccc5c(c4)OCO5)CC3)nc(N)n2)cc1		Non-toxic	200	IC50 [5]: < 1000 nM; inhibition (Jurkat [6]): 57%
CC(=O)CCCCn1c(=O)c2c(ncn2C)n(C)c1=O [PENTOXIFYLLINE]				IC50 [8]: 500000 nM
COc1ccc(Cc2cc(C3CCN(C(=O)c4ccc5nsnc5c4)CC3)nc(N)n2)cc1	4	Non-toxic	> 5000	
Nc1nc(Cc2ccccc2)cc(C2CCN(C(=O)c3ccc4c(c3)OCO4)CC2)n1		Non-toxic	800	IC50 (PBMC): 3200 nM
COc1ccc(Cc2cc(C3CCN(C(=O)c4ccc5[nH]ccc5c4)CC3)nc(N)n2)cc1	1	Non-toxic	> 5000	
C[S+]([O-])c1ccc(-c2nc(-c3ccc(F)cc3)c(-c3ccncc3)[nH]2)cc1 (configuration not stated) [SB-203580]				IC50 [9]: 100 nM
COc1ccc(Cc2cc(C3CCN(C(=O)c4ccc5c(c4)OCO5)CC3)ncn2)cc1		Non-toxic	500	
COc1ccc(-c2cc(C3CCN(C(=O)c4ccc5c(c4)OCO5)CC3)nc(N)n2)cc1		Non-toxic	1900	
Nc1nc(Cc2ccc(Cl)cc2)cc(C2CCN(C(=O)c3ccc4c(c3)OCO4)CC2)n1		Non-toxic	1300	IC50 (PBMC): 13000 nM; IC50 [5]: 7100 nM
Cn1cc(C(=O)O)c(=O)c2cc(F)c(N3CC=C(c4ccccc4)CC3)c(C(F)(F)F)c21 [FLUOROQUINOLINE K37]				IC50 [9]: < 160 nM
COc1ccc(Cc2cc(C3CCN(C(=O)c4ccc(Cl)c(Cl)c4)CC3)nc(N)n2)cc1	17	Non-toxic	> 5000	IC50 [4]: 700 nM
COc1ccc(Cc2cc(C3CCN(C(=O)c4ccc(OC)c(OC)c4)CC3)nc(N)n2)cc1	14	Non-toxic	> 5000	IC50 [4]: 900 nM
Nc1nc(-c2ccc(Cl)cc2)cc(C2CCN(C(=O)c3ccc4c(c3)OCO4)CC2)n1	42	Non-toxic	> 5000	
Nc1nc(Cc2ccc(OCc3ccccc3)cc2)cc(C2CCN(C(=O)c3ccc4c(c3)OCO4)CC2)n1		Non-toxic	1200	IC50 [5]: 2100 nM
COc1cccc(Cc2cc(C3CCN(C(=O)c4ccc5c(c4)OCO5)CC3)nc(N)n2)c1		Non-toxic	300	IC50 (PBMC): 2700 nM
CCCCCCCC(=O)N1CCC(c2cc(Cc3ccc(OC)cc3)nc(N)n2)CC1	19	Non-toxic	> 5000	
COc1cc(Cc2cc(C3CCN(C(=O)c4ccc5c(c4)OCO5)CC3)nc(N)n2)cc(OC)c1		Non-toxic	300	IC50 (PBMC): 3300 nM; IC50 [5]: < 1000 nM; inhibition (Jurkat [6]): 56%
Cc1cc(C2CCN(C(=O)c3ccc4c(c3)OCO4)CC2)nc(N)n1	10	Non-toxic	> 5000	
COc1ccc(Cc2cc(C3CCN(C(=O)c4ccc5c(c4)CCO5)CC3)nc(N)n2)cc1	-8	Non-toxic	> 5000	
